Results on 40 compounds are retold here after ChEMBL document CHEMBL4513216, “Probing the Open Global Health Chemical Diversity Library for Multistage-Active Starting Points for Next-Generation Antimalarials” (ACS Infect Dis, 2020).

The nature of the data set: Toxicity liver stage against HepG2, at 10uM. In kind it is cell-based. Also on record: test concentration 10 uM, cell line HepG2-A16-CD81EGFP. The note with it: human, HepG2-A16-CD81EGFP cells; read-out: INHIBITION
Summed up: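 Uninfected HepG2-A16-CD81EGFP cells, 3 × 10^3 per well, 1536-well, plated on prespotted compound at 10 μM final, parasite-free screening media added to match infected plates; puromycin 10 μM positive, DMSO 0.5% negative; run in parallel with 48 h PbLuc assay at 37 °C, 5% CO2; viability by CellTiter-Glo luminescence, normalized to controls.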

SMILES strings stand for the structures.

Take `COCCN1CCN(C(C)c2nc(C3CC3)no2)CC1` (stereo not given): the cytotoxicity at 10 µM was -8.36%.

On to `Cc1ccc(N(CC(=O)NCc2nnc3n2CCC3)S(C)(=O)=O)cc1`, for which the cytotoxicity at 10 µM was -4.66%. For `CS(=O)(=O)N1CCc2ccc(=O)n(CC3CC3)c2CC1`, the cytotoxicity at 10 µM was found to be 7.25%.

With `COc1cc(CN2CCC(COCc3ccccc3)CC2)cc(OC)c1`, the cytotoxicity at 10 µM was -3.38%. For the compound `Cc1nc(CNC2CCc3ncnn3C2)oc1C` (stereo not given), the cytotoxicity at 10 µM was -3.86%. To `Cc1oc(-c2nc(C#N)c(NC(C)(C)C)o2)cc1S(=O)(=O)N1CCCC1` belongs -0.699%; to `Cc1csc(CN2CC[C@H]3C[C@@H](c4nc(C)no4)O[C@@H]3C2)n1`, 3.8%. The same measure for `Cc1ncsc1C(=O)N(C)Cc1ccc(Br)o1`: -39.3%; for `O=C(C1COc2ccccc2C1)N(CCO)Cc1ccccc1` (stereo not given): 4.58%; for `CC(C)Oc1ncccc1CNC(=O)N1CCCC1c1ccsc1` (stereo not given): -8.25%.

Take `c1ccc2oc(CCCN3CCc4cncnc4C3)nc2c1`: the cytotoxicity at 10 µM was -14.6%. Turning to `COCC(=O)N1CCCC1c1nc(C)c2c(n1)N(CC(C)C)C(=O)CC2` (stereo not given), the cytotoxicity at 10 µM is 1.6%. The same measure for `CC(CCSc1ccccc1)N1CCN(C(=O)c2ccccc2O)CC1` (stereo not given): 8.97%; for `CCCS(=O)(=O)N1CCC(Nc2c(F)cc(C#N)cc2F)CC1`: 1.34%. With `Cc1ccc(C(=O)N(C)Cc2nccn2CC(F)(F)F)cn1`, the cytotoxicity at 10 µM is 2.52%. The same measure for `CSc1cccc(CNC(=O)C2CC(=O)N(CCN(C)C)C2)c1` (stereo not given): -4.15%; for `CC1=N[C@@]2(CC[C@@H]3CN(CC(C)C)C[C@@H]32)C(=O)N1`: 6.5%.

Consider `c1c(CN2CCCCC2)nc2n1CCN(CC1CC1)C2`, for which the cytotoxicity at 10 µM is -113%. To `CCN(CC)C(=O)C1CCC(=O)N(CCc2cccc(F)c2)C1` (stereo not given) belongs -4.92%.

Take `O=c1n(CCn2cccc2)nc(C2CCNCC2)n1Cc1ccccc1`: the cytotoxicity at 10 µM is -2.06%.

For the compound `Cc1nc(C)n(CC2CN(CCCOc3ccc(F)cc3)CCO2)n1` (stereo not given), the cytotoxicity at 10 µM is -4.26%. The same measure for `NC(=O)C(NC(=O)COC1CCCC1)c1ccccc1` (stereo not given): 3.25%. The same measure for `O=C(NC1CC1)C(c1ccccc1)N1CCN(Cc2ccc(Cl)s2)CC1` (stereo not given): 4.46%.

In the case of `CSCCC(=O)N1CCCC(c2ncc[nH]2)C1` (stereo not given), the cytotoxicity at 10 µM was -1.64%.

On to `CN(CC(C)(C)O)C1CCCN(Cc2noc(C3CC3)n2)C1` (stereo not given), for which the cytotoxicity at 10 µM was determined as 0.85%. As for `CN1CC(c2ccccc2)CC2(CCN(C(=O)c3cccnn3)CC2)C1` (stereo not given), the cytotoxicity at 10 µM was -8.92%.

Regarding `O=S(=O)(Cc1ccccc1)NCC1CCN(c2cnccn2)CC1`, the cytotoxicity at 10 µM came to 14.4%. In the case of `CCn1cc(CN2CCN(Cc3cccc(OC)c3)C(=O)C2)cc1C#N`, the cytotoxicity at 10 µM was 2.96%. Consider `N#CCCN(Cc1cccnc1)C(=O)Cc1ccc(-n2cnnn2)cc1`, for which the cytotoxicity at 10 µM worked out at 2.32%.

For the compound `Cc1noc(CN2CCN(C(=O)N(C)C)CC2)n1`, the cytotoxicity at 10 µM is -1.22%.

In the case of `CCN(C)c1ncc2c(c1C(=O)O)CCN(C1CCOC1)C2` (stereo not given), the cytotoxicity at 10 µM worked out at 11.5%. The same measure for `N#CCCSc1nnc(Cc2ccccc2F)o1`: -11.7%; for `CN(C)C(CNC(=O)c1ncoc1-c1ccccc1)c1ccsc1` (stereo not given): -0.303%; for `CCN(Cc1ccc(Cl)s1)S(=O)(=O)CC`: -1.11%. The same measure for `COc1ccc(CCNC(=O)NC2CC(=O)N(c3ccccc3)C2)cc1` (stereo not given): -48%; for `O=C(NCc1cc(Cl)ccn1)NCc1ccco1`: 8.5%; for `Nc1cc2c(nn1)CCN(C(=O)c1cccc3c1OCO3)C2`: -8.08%. To `CC(C)Cc1noc(CNc2ccccc2CC(=O)N(C)C)n1` belongs 0.489%; to `Cc1cc(CCC(N)=O)cc(C2CCCN2Cc2ccnn2C)n1` (stereo not given), -19.8%.

`CC[C@H]1CN2CC[C@H]1C[C@@H]2CNCc1cccc(C#N)c1`: the cytotoxicity at 10 µM was 5.96%.
